The text below walks through data of ChEMBL document CHEMBL4842369, “Synthesis, structure-activity relationship and antiviral activity of indole-containing inhibitors of Flavivirus NS2B-NS3 protease” (Eur J Med Chem, 2021).

For data set [1], the target named is Nonstructural protein 3 (Zika virus, UniProt A0A024AXB9). Put plainly: Inhibition of Zika virus recombinant NS2B (47 to 95 residues)/NS3 (1 to 177 residues) protease expressed in Escherichia coli BL21 using Bz-Nle-Lys-Lys-Arg-AMC as substrate preincubated for 10 mins by fluorescence-based biochemical assay. The method in brief: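 ZIKV NS2B-NS3 protease at 1 nM, with 10 µM Bz-Nle-Lys-Lys-Arg-AMC in 20 mM HEPES pH 7.3 containing 0.05% Triton X-100. Compound at increasing concentrations in triplicate, pre-incubated with enzyme 10 min before substrate. Fluorescence (Ex 360/Em 460 nm) read every 30 s. IC50 from dose-response curve fit, 3 independent experiments, standard deviation.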
Sequence of Nonstructural protein 3 (A0A024AXB9 whole entry, the tested form may be a part): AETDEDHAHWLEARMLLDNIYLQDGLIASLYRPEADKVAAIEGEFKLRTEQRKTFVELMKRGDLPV

Data set [2] has as its target Genome polyprotein (dengue virus type 2, UniProt P29990). In words: Inhibition of Dengue virus 2 NS2B (50 to 95 residues)/NS3 (1 to 182 residues) protease expressed in Escherichia coli BL21 using Bz-Nle-Lys-Lys-Arg-AMC as substrate preincubated for 10 mins by fluorescence-based biochemical assay. The method in brief: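 Recombinant DENV-2 NS2B-NS3 protease assayed like the ZIKV protease. Bz-Nle-Lys-Lys-Arg-AMC substrate, compound pre-incubated with enzyme 10 min, fluorescence monitored at Ex 360/Em 460 nm. IC50 from dose-response fit of triplicate samples at increasing concentrations.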

Data set [3] deals with Genome polyprotein (West Nile virus, UniProt P06935). In words: Inhibition of West Nile virus NS2B (49 to 96 residues)/NS3 (2 to 184 residues) protease expressed in Escherichia coli BL21 using Bz-Nle-Lys-Lys-Arg-AMC as substrate preincubated for 10 mins by fluorescence-based biochemical assay. The gist of the method: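 Recombinant WNV NS2B-NS3 protease, tested in the same way as the Zika protease assay. Compound was preincubated with enzyme for 10 min before Bz-Nle-Lys-Lys-Arg-AMC was added. Hydrolysis was followed as AMC fluorescence (Ex 360/Em 460 nm) read every 30 s. IC50 was derived by dose-response curve fitting.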
Sequence of Genome polyprotein (West Nile virus, UniProt P06935) (P06935 1371-1501 limits assumed): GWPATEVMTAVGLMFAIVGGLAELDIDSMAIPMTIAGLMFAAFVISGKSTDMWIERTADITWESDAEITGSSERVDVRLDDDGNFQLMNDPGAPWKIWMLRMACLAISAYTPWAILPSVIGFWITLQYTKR
Sequence of Genome polyprotein (West Nile virus, UniProt P06935) (P06935 1502-2120 limits assumed): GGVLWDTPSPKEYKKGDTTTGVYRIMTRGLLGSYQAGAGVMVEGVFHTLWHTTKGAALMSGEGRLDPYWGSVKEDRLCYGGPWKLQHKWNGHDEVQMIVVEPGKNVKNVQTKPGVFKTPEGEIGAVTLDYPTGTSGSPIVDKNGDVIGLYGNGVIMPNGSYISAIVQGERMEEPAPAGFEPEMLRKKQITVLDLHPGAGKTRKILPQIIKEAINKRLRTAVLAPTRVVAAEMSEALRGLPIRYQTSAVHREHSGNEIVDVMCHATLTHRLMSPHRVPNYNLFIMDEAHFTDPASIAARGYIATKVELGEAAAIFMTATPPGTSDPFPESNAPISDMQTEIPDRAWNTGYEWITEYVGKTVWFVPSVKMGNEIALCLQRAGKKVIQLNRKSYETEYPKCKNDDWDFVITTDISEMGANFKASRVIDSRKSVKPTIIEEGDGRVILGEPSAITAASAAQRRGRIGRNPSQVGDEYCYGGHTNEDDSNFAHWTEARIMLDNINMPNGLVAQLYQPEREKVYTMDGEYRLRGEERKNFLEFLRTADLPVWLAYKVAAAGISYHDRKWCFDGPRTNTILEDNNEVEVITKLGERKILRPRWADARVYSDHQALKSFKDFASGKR

The subject of data set [4] is Zika virus. In words: Antiviral activity against Zika virus infected in human U87 cells assessed as reduction in infectious virus in supernatant by measuring infection of Vero cells incubated with supernatant of viral infected U87 cells and measured following infection of supernatants with Vero cells for 7 days by MTT assay. Format: functional. The note with it: U-87 MG, 168 h, time 7 day. The method in brief: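 U87 cells (2×10^4/well) in DMEM with 2% FBS, infected with ZIKV FLR strain (passage-3 stock) at MOI 0.01 for 1 h, then PBS-washed. Compound added in triplicate, 2 days at 37 °C. Half-log dilutions of supernatant put on Vero monolayers in quadruplicate for 7 days. CPE by microscopy then MTT. TCID50 from highest dilution infecting 2/4 wells. At least 2 independent experiments.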
A general note: Tetrazolium dyes change colour on reduction, which living cells bring about.

The subject of data set [5] is U-87 MG. In words: Cytotoxicity against human U87 cells assessed as inhibition of growth by MTT assay. The format is cell-based. The conditions noted are these: u-87mg atcc.
Data set [6] deals with Genome polyprotein (dengue virus type 2) (UniProt P29990). In words: Competitive inhibition of Dengue virus 2 NS2B (50 to 95 residues)/NS3 (1 to 182 residues) protease expressed in Escherichia coli BL21 using increased concentration of Bz-Nle-Lys-Lys-Arg-AMC substrate. The gist of the method: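 Steady-state kinetics. Initial velocities were measured across a range of inhibitor concentrations and substrate levels. […] Fluorescence was read at Ex 360/Em 460 nm. An IC50 was fitted at each substrate level and plotted against substrate concentration to assign the mode of inhibition.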

Activity calls are given as the source filed them. The calls are words filed in the database; no cut-off is given here.

As for `O=C(NCC1CCNCC1)c1c[nH]c2cc(-c3ccc(CN4CCCCC4)cc3)ccc12`, the IC50 (in general, the concentration at which inhibition is half-maximal) was 3.1 µM in data set [1], 49.7 µM in data set [2] and 32 µM in data set [3]. Besides, the EC68 in data set [4] amounted to 10 µM. The CC50 – broadly, the concentration that lowers cell viability or growth by half – in data set [5] is > 10 µM.

Turning to `O=C(NCC1CCNCC1)c1c[nH]c2cc(-c3ccoc3)c(-c3ccoc3)cc12`, the figures for the IC50 in data set [1], in data set [2] and in data set [3] were 0.37 µM, 3.1 µM and 3.7 µM, respectively. For the same compound, the EC68 in data set [4] was found to be 3 µM. In addition, the CC50 in data set [5] was > 10 µM.

Turning to `O=C(NCC1CCNCC1)c1cc2ccc(-c3ccoc3)cc2[nH]1`, the IC50 in data set [1] was 0.32 µM; in data set [2], 1.6 µM; in data set [3], 5.7 µM. Further, the EC68 in data set [4] was 1 µM. Further, in data set [5], the CC50 was > 10 µM. For the same compound, the outcome in data set [6] was inactive.

Turning to `O=C(NCC1CCNCC1)c1cc2ccc(-c3ccc(Oc4ccccc4)cc3)cc2[nH]1`, the IC50 in data set [1] was found to be 1.6 µM; in data set [2], 6.5 µM; in data set [3], 6.6 µM. Besides, the EC68 in data set [4] turned out to be 2.5 µM. The CC50 in data set [5] is > 10 µM.

Regarding `O=C(NCC1CCNCC1)c1cc2ccc(-c3ccc(OC(F)(F)F)cc3)cc2[nH]1`, the results for the IC50 in data set [2] and in data set [3] were 10.7 µM and 16 µM, respectively. The EC68 in data set [4] is > 10 µM. In data set [5], the CC50 is > 10 µM.

As to `O=C(NCC1CCNCC1)c1cc2ccc(-c3cn[nH]c3)cc2[nH]1`, the IC50 amounted to 0.99 µM in data set [1], 10.3 µM in data set [2] and 3.5 µM in data set [3]. The EC68 in data set [4] was > 10 µM. In addition, the CC50 in data set [5] is > 10 µM.

For the compound `O=C(NCC1CCNCC1)c1c[nH]c2nc(-c3ccc(CN4CCCCC4)cc3)ccc12`, the IC50 came to 0.45 µM in data set [1], 9.2 µM in data set [2] and 8.6 µM in data set [3]. Further, the EC68 in data set [4] was 10 µM. In addition, the CC50 in data set [5] is > 10 µM.

Turning to `O=C(NC1CCNCC1)c1c[nH]c2cc(-c3ccncc3)ccc12`, the half-maximal inhibitory concentration (IC50) in data set [1] stood at 1 µM; in data set [2] it was 10 µM; in data set [3], 10.5 µM. In data set [4], the EC68 worked out at 10 µM. For the same compound, in data set [5], the CC50 is > 10 µM.
